Published values of several laboratories.
Compare with care: the assays were run in different laboratories.
EGFR del752-759: Epidermal growth factor receptor (EGFR, Homo sapiens, UniProt P00533, del752-759)
EGFR: Epidermal growth factor receptor (EGFR, Homo sapiens, UniProt P00533)
EGFR del746-750: Epidermal growth factor receptor (EGFR, Homo sapiens, UniProt P00533, del746-750)
EGFR L858R/T790M: Epidermal growth factor receptor (EGFR, Homo sapiens, UniProt P00533, L858R/T790M)
EGFR del747-752/P753S: Epidermal growth factor receptor (EGFR, Homo sapiens, UniProt P00533, del747-752/P753S)
EGFR L861Q: Epidermal growth factor receptor (EGFR, Homo sapiens, UniProt P00533, L861Q)
EGFR G719S: Epidermal growth factor receptor (EGFR, Homo sapiens, UniProt P00533, G719S)
EGFR L858R: Epidermal growth factor receptor (EGFR, Homo sapiens, UniProt P00533, L858R)
EGFR G719C: Epidermal growth factor receptor (EGFR, Homo sapiens, UniProt P00533, G719C)

| Structure (SMILES) | target | test | conditions | remaining binding [%] |
| --- | --- | --- | --- | --- |
| c1ccc(N2CCN(Cc3nc4ccccc4[nH]3)CC2)nc1 | Epidermal growth factor receptor (EGFR, Homo sapiens, UniProt P00533, A750P/del747-749) | cell-free assay, competition with immobilised ligand | 1 µM | 100 |
| COc1ccnn2ncc(-c3ccnc(N(C)C)n3)c12 | EGFR del752-759 | binding | 1 µM | 86 |
| O=C(c1ccc(Nc2ncc(Cl)c(-c3cc4ccccc4s3)n2)cc1)N1CCC(N2CCCC2)CC1 | EGFR | binding, competition with immobilised ligand | 1 µM | 90 |
| N#Cc1ccc(Nc2ccc3[nH]c(=O)[nH]c3c2)c(Cl)c1 | EGFR del752-759 | cell-free assay, competition with immobilised ligand | 1 µM | 100 |
| CN(C)c1nccc(-c2cnn3ncccc23)n1 | EGFR | binding | 1 µM | 100 |
| CNCc1ccccc1-c1csc([C@@H](C)Nc2nc(C)nc3cc(OC)c(OC)cc23)c1 | EGFR del752-759 | cell-free assay, competition with immobilised ligand | 1 µM | 63 |
| O=C(NCCCN1CCOCC1)c1ccc(Nc2nccc(-c3cc4ccccc4s3)n2)cc1 | EGFR del746-750 | binding, competition with immobilised ligand | 1 µM | 100 |
| CNC(=O)[C@@H]1CC[C@@H](n2c(-c3ccc4cnccc4c3)nc3ccc(C(=O)NCc4cccc(C(N)=O)c4)cc32)C1 | EGFR L858R/T790M | binding, competition with immobilised ligand | 1 µM | 92 |
| CN(C)CC#Cc1ccc(OCCCc2sc(N3CCc4cccc(C(=O)Nc5nc6ccccc6s5)c4C3)nc2C(=O)O)c(F)c1 | EGFR del747-752/P753S | cell-free assay, competition with immobilised ligand | 1 µM | 100 |
| CC1CCCN1c1nccc(-c2cnn3ncccc23)n1 (stereo not shown) | EGFR L861Q | binding | 1 µM | 100 |
| O=C(NCC1CCOCC1)c1n[nH]cc1NC(=O)c1c(F)cccc1F | EGFR del746-750 | binding, competition with immobilised ligand | 1 µM | 100 |
| CO[C@@H](C)c1c(Nc2ccc([C@@H](N(C)C(=O)C3CCS(=O)(=O)CC3)C(F)(F)F)cc2)cnc2cc(Cl)nn12 | EGFR G719S | cell-free assay, competition with immobilised ligand | 1 µM | 96 |
| CN(CCCC(F)(F)F)c1nccc(-c2cnn3ncccc23)n1 | EGFR L858R | binding | 1 µM | 85 |
| O=C(Nc1c[nH]nc1C(=O)NC1CCNCC1)c1cc(F)cc(F)c1 | Epidermal growth factor receptor (EGFR, Homo sapiens, UniProt P00533, T790M) | binding, competition with immobilised ligand | 1 µM | 100 |
| COc1cnc(Nc2cccc(S(N)(=O)=O)c2)nc1N1CCN(c2ccccc2)C(=O)C1 | EGFR L858R | binding, competition with immobilised ligand | 1 µM | 100 |
| c1cncc(-c2cccc(Nc3nccc(NC4CCCCC4)n3)c2)c1 | EGFR L858R/T790M | binding, competition with immobilised ligand | 10 µM | 29 |

| Structure (SMILES) | target | test | conditions | remaining binding [%] |
| --- | --- | --- | --- | --- |
| Cc1cnn2ncc(-c3ccnc(N(C)C)n3)c2c1 | EGFR del752-759 | binding | 1 µM | 100 |
| NS(=O)(=O)c1cc(NC(=O)Cc2ccccc2)ccc1Oc1cccc(Cl)c1 | EGFR L858R/T790M | cell-free assay, competition with immobilised ligand | 1 µM | 75 |
| COc1ncc2cc3ccccc3nc2c1C#N | EGFR L861Q | cell-free assay, competition with immobilised ligand | 5 µM | 100 |
| COc1cnc(Nc2cccc(S(N)(=O)=O)c2)nc1N1CCN(c2ccccc2)CC1 | EGFR | binding, competition with immobilised ligand | 1 µM | 100 |
| Cc1cnc(Nc2ccc(C(=O)N3CCC(N4CCCC4)CC3)cc2)nc1-c1cc2ccccc2s1 | EGFR G719S | binding, competition with immobilised ligand | 1 µM | 97 |
| CN1CCN(c2ccc(Nc3nccc(-c4cccc([N+](=O)[O-])c4)n3)cc2C(F)(F)F)CC1 | EGFR G719C | binding | 10 µM | 69 |
| C[C@@H]1CCN(c2nccc(-c3cnn4ncccc34)n2)C1 | EGFR G719S | binding | 1 µM | 74 |
| O=C(c1ccc(Nc2nccc(-c3cc4ccccc4s3)n2)cc1)N1CCC(N2CCCC2)CC1 | EGFR L858R | binding, competition with immobilised ligand | 1 µM | 100 |
| CCN1CCN(Cc2ccc(C(=O)Nc3ccc(C)c(Oc4ccc5c(c4)CC(=O)N5)c3)cc2C(F)(F)F)CC1 | EGFR del747-752/P753S | binding, competition with immobilised ligand | 1 µM | 100 |
| CN(C)c1ncc(F)c(-c2cnn3ncccc23)n1 | EGFR G719C | binding | 1 µM | 86 |
| C[C@H](c1ccnc(Nc2nc3ccc(-c4cc(N(C)C)ncn4)cc3[nH]2)c1)N1CCN(C(=O)CC(F)(F)F)CC1 | EGFR del747-752/P753S | cell-free assay, competition with immobilised ligand | 0.1 µM | 69 |
| O=C(c1ccc(Nc2ncc(Cl)c(-c3ccc(Cl)s3)n2)cc1)N1CCC(N2CCCC2)CC1 | EGFR L861Q | binding, competition with immobilised ligand | 1 µM | 100 |
| Nc1ncc2c(n1)-c1c([nH]c3ccc(C#CC4CC4)cc13)CCCC2 | EGFR G719C | binding, competition with immobilised ligand | 1 µM | 91 |
| O=C(NCCCN1CCOCC1)c1ccc(Nc2ncc(Cl)c(-c3ccc(Cl)s3)n2)cc1 | EGFR del752-759 | binding, competition with immobilised ligand | 1 µM | 92 |
| Nc1cnc(N2CCc3cc(S(=O)(=O)Nc4c(F)cc(Cl)cc4F)cc(N4CCCC4=O)c32)nc1 | EGFR L858R | cell-free assay, competition with immobilised ligand | 1 µM | 85 |
